One assay deals with T1, Recombinant GGDPS (Homo sapiens, UniProt O95749).
T1 sequence (O95749 1-300): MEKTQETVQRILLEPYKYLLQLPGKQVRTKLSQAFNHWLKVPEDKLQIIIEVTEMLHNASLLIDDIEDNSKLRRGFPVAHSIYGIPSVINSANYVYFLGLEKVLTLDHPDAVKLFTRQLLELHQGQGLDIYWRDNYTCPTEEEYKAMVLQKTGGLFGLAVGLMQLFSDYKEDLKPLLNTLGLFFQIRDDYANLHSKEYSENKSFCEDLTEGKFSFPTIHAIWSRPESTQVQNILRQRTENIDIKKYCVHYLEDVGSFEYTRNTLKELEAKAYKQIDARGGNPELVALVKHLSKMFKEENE
Briefly: GGDPS enzyme assay. It is filed as biochemical.

Another assay has as its system RPMI-8226 cells. Briefly: Disruption of protein geranylgeranylation in myeloma cells. It is filed as cell-based. As to conditions: 48 hours. Summed up: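 RPMI-8226 myeloma cells exposed 48 h to varying test compound concentrations, with lovastatin 10 μM as comparator. Rap1a: RIPA whole-cell lysate, antibody recognising only unmodified protein, β-tubulin loading control. Rab6: Triton X-114 detergent (membrane) fraction, calnexin loading control, densitometry normalised to calnexin and to untreated cells. Equal BCA-quantified protein resolved by SDS-PAGE, transferred to PVDF, detected with HRP secondary and ECL.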

Each structure is given as a SMILES string.

In the case of `CC(C)=CCC/C(C)=C/CCCn1cc(CC(P(=O)([O-])[O-])P(=O)([O-])[O-])nn1.[Na+].[Na+].[Na+].[Na+]` [17b, Sodium (4E)–(2–(1–(5,9–dimethyldeca–4,8–dienyl)–1H–1,2,3–triazol–4–yl)ethane–1,1–diyl)bis(phosphonate)], at Recombinant GGDPS (compared with previously reported compound 1), the “potency relative to geranyl 1 (GGDPS inhibitory activity)” value is on record as “six-fold more potent”. Besides, the “fold less potent than homogeranyl 4 (GGDPS inhibitory activity)” value at Recombinant GGDPS (compared with previously reported compound 4) turned out to be 15 fold.
For the compound `CC(C)=CCC/C(C)=C\CCCn1cc(CC(P(=O)([O-])[O-])P(=O)([O-])[O-])nn1.[Na+].[Na+].[Na+].[Na+]` [17c, Sodium (4Z)–(2–(1–(5,9–dimethyldeca–4,8–dienyl)–1H–1,2,3–triazol–4–yl)ethane–1,1–diyl)bis(phosphonate)], the “lowest concentration at which disruption of protein geranylgeranylation was seen” value in the assay with RPMI-8226 cells was 0.5 µM.

Values taken from PMC5450914 (Bioorganic & medicinal chemistry, 2017).
